# Source: PubChem (The Scripps Research Institute Molecular Screening Center)
# PAD4 inh: blocks human protein arginine deiminase 4. Q9UM07. inhibition, % at 6.36 µM. 330,000 tested, 0.41% active. recombinant PAD4, RCA probe fluorescence polarization. AID 485272;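 active = percent inhibition above a cutoff equal to the mean of all tested compounds plus 3 SD, cut at about 15% in these data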;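 also: 0% = PAD4 with RCA probe and DMSO and 100% = probe without PAD4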
# TCR CD3 inh: human TCR-CD3 binding inhibition | TAMRA-labeled TCR probe fluorescence, biochemical | inhibition, % at 9.4 µM | 360,000 tested, 0.37% active | AID 651800; in the data active = inhibition above about 19%;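 also: recombinant mutant TCR 2C K166C tagged with TAMRA read by polarization; 0% = receptor in buffer alone and 100% = receptor with positive control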
# mABHD4 FP: inhibitors of mouse ABHD4; inhibition, % at 8.92 µM; AID 720543; 370,000 tested, 0.54% active; Q8VD66; purified mABHD4, FP-Rh probe fluorescence polarization;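 active = inhibition exceeding the mean over every tested compound plus 3 SD, cut at about 30% in these data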;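 also: 0% = plate median of compound wells and 100% = S159A mutant with DMSO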
# Target sequence (Q8VD66 whole entry, looked up): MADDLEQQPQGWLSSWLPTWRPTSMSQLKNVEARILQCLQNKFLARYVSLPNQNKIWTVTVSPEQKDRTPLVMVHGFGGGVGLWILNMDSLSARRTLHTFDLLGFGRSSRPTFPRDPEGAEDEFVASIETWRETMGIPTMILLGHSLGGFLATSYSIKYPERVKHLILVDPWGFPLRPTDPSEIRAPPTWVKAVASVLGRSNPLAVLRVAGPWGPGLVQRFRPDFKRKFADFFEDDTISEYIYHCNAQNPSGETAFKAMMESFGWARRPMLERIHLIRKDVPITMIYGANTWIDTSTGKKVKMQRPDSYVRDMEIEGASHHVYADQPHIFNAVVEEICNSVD
#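 Assay system: wild-type mouse ABHD4 protein; compound: single nominal dose of 8.92 µM, 0.89% DMSO final; schedule: 45 min + 60 min at 25 °C; measured by: FP readout, ex 525 nm / em 598 nm; evaluation: % inhibition of FP-Rh probe binding versus controls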
# HTRA1 inhibitor: blocks human HTRA1 serine peptidase | Q92743 | recombinant HTRA1, FP-rhodamine activity-based probe, fluorescence polarization | inhibition, % at 5.96 µM | 340,000 tested, 0.5% active | AID 504803; in the data active = inhibition above about 36%;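 also: 0% = enzyme with DMSO and 100% = wells lacking enzyme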
# SIAE inh: human SIAE inhibition, primary screen | 370,000 tested, 0.69% active | SIAE FP-Rh probe binding, fluorescence polarization | AID 1053197 | inhibition, % at 9.66 µM;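 active = inhibition above a cutoff: mean of compounds within the control limits plus 3 SD of those, cut at about 17% in these data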;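 also: 0% = plate median of compound wells and 100% = probe without SIAE protein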
# TDP2 inh: blocks human TDP2 phosphodiesterase activity; O95551; recombinant TDP2, T5PNP hydrolysis, p-nitrophenol absorbance 415 nm; AID 720702; 370,000 tested, 0.34% active; inhibition, % at 12.8 µM;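 active = inhibition above the mean of all tested compounds plus 3 SD, set per campaign, cut at about 25% in these data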;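 also: 0% = DMSO with enzyme and 100% = buffer with substrate but no TDP2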
#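 System – recombinant human TDP2 · Quantity – TDP2 enzyme at 120 nM final · Doses – single concentration, 12.8 µM nominal, with 1% DMSO · Incubation – 2 h at 37 °C · Measured by – epi absorbance of p-nitrophenol freed from T5PNP by hydrolysis · Read-out – % inhibition relative to enzyme-containing and enzyme-free wells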
# ABHD4 confirm: ABHD4 (mouse) inhibition, FP confirmation; shares compounds with mABHD4 FP; purified mABHD4, FP-Rh probe fluorescence polarization; inhibition, % at 8.92 µM; 1,800 tested, 55% active;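 active = mean inhibition across replicates above the hit cutoff set in the primary screen, cut at about 30% in these data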;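 also: 0% = wild-type ABHD4 with DMSO and 100% = catalytically dead S159A mutant with DMSO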
# TDP2 inh conf: confirmation of human TDP2 inhibitors; 1,100 tested, 22% active; shares compounds with TDP2 inh; inhibition, % at 12.8 µM; recombinant human TDP2, absorbance read-out; in the data active = inhibition above about 25%;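 also: 0% = vehicle with enzyme and 100% = no enzyme buffer only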
# SIAE inh conf: human SIAE inhibition, confirmation | shares compounds with SIAE inh | SIAE FP-Rh activity-based probe, fluorescence polarization | inhibition, % at 9.66 µM | 2,300 tested, 13% active | AID 1117263;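 active = mean inhibition of the replicates above the hit cutoff set in the primary screen, cut at about 17% in these data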;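 also: 0% = SIAE with DMSO and probe and 100% = probe without SIAE; inhibitors lower polarization as more probe stays unbound to SIAE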
# * marks the source's active call; other numbers are inactive results; / = no result given. Hits are enriched below; roughly 2% of the tested compounds scored in any of these assays.
SMILES,PAD4 inh,TCR CD3 inh,mABHD4 FP,HTRA1 inhibitor,SIAE inh,TDP2 inh,ABHD4 confirm,others
C=CCn1c(O)c(C2=c3ccccc3=NC2=O)c2ccccc21,-6,3,38*,3,28*,2,44*,SIAE inh conf=9
COc1ccccc1[C@@H]1C(c2ccccc2)=NN(c2ccc(Br)cc2)[C@H]1C(=O)N1CCOC1=O,4,1,49*,-14,-6,0,-2,
CC(C)c1c(C(=O)N/N=C/c2ccc3c(c2)OCO3)nnn1-c1nonc1N,1,5,2,5,4,-11,/,
Cc1nc2cc(C(=O)N3CCN(C(=O)C(Cl)Cl)CC3)ccc2n1C1CCCC1,/,/,7,/,-1,-1,/,
C=CCN(C)C(C#CCCCC)c1ccccc1 (centres undefined),/,/,1,/,3,6,/,
CC1(C)CC(=O)C=C(Nc2ccc(C(=O)O)c(O)c2)C1,0,3,32*,-2,9,3,-2,
Cc1c(Cc2ccccc2)c(=O)oc2cc(O)ccc12,0,2,-12,-8,-1,9,/,
CCOc1cc(/C=C\c2[nH]c(=O)[nH]c(=O)c2[N+](=O)[O-])ccc1OC(C)CC (centres undefined),8,4,-2,/,-8,-1,/,
Cc1ccc(S(C)(=O)=O)cc1C(=O)NC(C)C1CC2CCC1C2 (centres undefined),6,-5,-1,0,-2,-5,/,
COc1cc(C(C)=O)ccc1O,5,1,5,6,0,7,/,
O=C(COC(=O)c1ccccc1)Nc1ncc([N+](=O)[O-])s1,-4,9,39*,11,-9,4,41*,
C(=C\c1ccccc1)/C=N/Nc1nc2ccccc2[nH]1,-3,-1,32*,32,22*,-5,33*,SIAE inh conf=18*
CNCc1ccccc1Sc1cccc(O)c1,2,-6,2,3,-12,-2,/,
O=c1c2c([N+](=O)[O-])cc([N+](=O)[O-])cc2sn1Cc1ccccc1,1,0,32*,9,25*,9,26,SIAE inh conf=20*
COc1ccc(C(=O)c2[nH]c(N)c(C(=O)NCCc3c[nH]c4ccccc34)c2-c2ccc(Cl)c(F)c2)cc1,/,-4,34*,/,21*,3,37*,SIAE inh conf=9
CC(=O)Nc1ccc(S(=O)(=O)NCc2ccc3[nH]c(C)cc3c2)cc1,-2,1,-19,8,2,9,/,
O=C(O)c1cccc(N/N=C/c2cc(Br)cc(Br)c2O)c1,-2,14,56*,-1,31*,2,80*,SIAE inh conf=3
O=C(O)c1ccc(N/N=C/c2ccc(-c3ccc(Cl)cc3Cl)o2)cc1,-3,6,57*,3,18*,9,67*,SIAE inh conf=20*
O=c1c2ccccc2sn1-c1ccccc1F,/,1,4,1,9,1,/,
O=S(=O)(Nc1cc(Sc2cccc3cccnc23)c(O)c2ccccc12)c1ccccc1,/,8,42*,/,17,33*,17,TDP2 inh conf=7
CN(C)c1ccc2cc(S(=O)(=O)O)cc(O)c2c1,/,-3,78*,36,2,55*,54*,TDP2 inh conf=13
Nc1ccc2c(c1)C(=O)c1ccc(N)cc1-2,/,5,30*,16,3,2,37*,
Cc1c(Cc2ccccc2)c(=O)oc2c(O)c(O)ccc12,/,8,35*,/,-10,-2,89*,
O=C(O)CSc1cc(NS(=O)(=O)c2cccc([N+](=O)[O-])c2)c2ccccc2c1O,/,-5,41*,22,11,63*,34*,TDP2 inh conf=70*
CCOc1ccccc1NS(=O)(=O)c1c(C)[nH]c(C)c1C(=O)N1CCCCC1,0,0,5,-3,-6,5,/,
SMILES,PAD4 inh,TCR CD3 inh,mABHD4 FP,HTRA1 inhibitor,SIAE inh,TDP2 inh,ABHD4 confirm,others
Oc1cc2c(cc1O)C1c3ccc(O)c(O)c3OCC1(O)C2 (centres undefined),3,132*,30*,25,0,-2,23,
COCCNC(=O)CNC(=S)N(CCCN1CCOCC1)Cc1cccs1,-5,-8,3,-1,0,3,/,
COc1ccc(CNc2ncnc3c2[nH]c2cc(OC)c(OC)cc23)cc1,2,0,32*,14,37*,-2,70*,SIAE inh conf=24*
COc1cc2ccc(=O)oc2c(O)c1O,/,11,32*,11,26*,7,6,SIAE inh conf=15
CCOc1ccc(S(=O)(=O)Nc2cc(SCC(=O)O)c(O)c3ccccc23)cc1,/,0,43*,32,6,66*,45*,TDP2 inh conf=55*
COCCN(Cc1nc(-c2ccc(-c3ccccc3)cc2)oc1C)C(C)C,3,3,-1,-32,-8,-1,/,
CCNC(=S)NNC(=O)c1ccccn1,2,8,54*,7,-4,-9,55*,
Cn1cccc1Cc1nnc(SCC(=O)Nc2nccs2)n1C,-1,9,0,4,3,12,/,
O=C(NNc1ccccn1)C(=O)NNS(=O)(=O)c1ccc(Cl)cc1,-2,2,58*,6,-2,2,55*,
O=C1C2C(C(=O)N1/N=C/c1cc([N+](=O)[O-])c(O)cc1O)C1C=CC2C12CC2 (centres undefined),0,8,31*,18,-1,-8,21,
O=C(O)c1cc(-c2ccco2)nc2cc3ccccc3cc12,2,2,6,-1,-3,8,/,
COc1cccc(N2CCN(C(=O)c3cc(C)oc3C)CC2)c1,-6,-1,3,-3,12,-3,/,
Cc1ccc2[nH]c(O)c(N=NC(N)=S)c2c1,-1,1,1,-3,6,-16,/,
CCOC(=O)Cc1cc(=O)c2c(=O)n(-c3ccccc3)[nH]c2[nH]1,-11,6,57*,14,18*,-1,4,SIAE inh conf=6
